# Data published in ChEMBL document CHEMBL3124902, “Homoisoflavonoids as potential imaging agents for β-amyloid plaques in Alzheimer's disease” (Eur J Med Chem, 2014).
# Active and inactive are the calls of the source. The calls are words filed in the database; no cut-off is given here.
# Experiments:
# [1] = target: T1, Amyloid-beta precursor protein (Homo sapiens, UniProt P05067); assay: Binding affinity to beta amyloid-containing senile plaques of Alzheimer's disease patient at 50 uM after 20 mins by thioflavin-S staining-based fluorescence microscopic analysis
# T1 sequence (P05067 whole entry): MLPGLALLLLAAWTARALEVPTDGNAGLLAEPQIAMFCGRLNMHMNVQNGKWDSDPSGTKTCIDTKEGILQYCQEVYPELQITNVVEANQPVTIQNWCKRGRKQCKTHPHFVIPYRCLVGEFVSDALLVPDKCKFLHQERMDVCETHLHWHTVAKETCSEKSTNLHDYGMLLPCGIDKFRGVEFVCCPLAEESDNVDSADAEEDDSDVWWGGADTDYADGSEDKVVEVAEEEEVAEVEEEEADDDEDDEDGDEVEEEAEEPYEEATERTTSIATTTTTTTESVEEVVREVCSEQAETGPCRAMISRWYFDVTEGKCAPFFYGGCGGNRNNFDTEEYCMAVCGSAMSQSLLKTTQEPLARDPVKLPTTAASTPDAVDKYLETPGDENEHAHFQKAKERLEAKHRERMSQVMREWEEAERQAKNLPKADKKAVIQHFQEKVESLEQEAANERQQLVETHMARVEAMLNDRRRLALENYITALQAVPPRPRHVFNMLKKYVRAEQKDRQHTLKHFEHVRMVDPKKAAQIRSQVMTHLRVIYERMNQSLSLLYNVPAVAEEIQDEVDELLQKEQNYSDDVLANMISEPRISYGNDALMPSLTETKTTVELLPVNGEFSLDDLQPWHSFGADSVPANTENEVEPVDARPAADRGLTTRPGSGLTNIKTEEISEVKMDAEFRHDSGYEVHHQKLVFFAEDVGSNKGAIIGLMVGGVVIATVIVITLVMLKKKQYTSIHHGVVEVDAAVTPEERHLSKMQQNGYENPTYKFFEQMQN
# In short: (§1)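 Paraffin sections of postmortem AD brain were dewaxed in xylene, passed through graded ethanol, then rinsed in water and 0.01 M PBS at pH 7.4. Sections were immersed in cold ligand (50 in 30% EtOH/0.1 M PBS) for 20 min and differentiated in 50% EtOH for 10 min. Adjacent sections were stained with ThS (1%, 5 min) and differentiated in 70% EtOH. Sections were then PBS-washed, mounted in 80% glycerin and imaged by fluorescence microscopy.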
# [2] = target: T1, Amyloid-beta precursor protein; assay: Displacement of [125I]IMPY from amyloid beta (1 to 40) (unknown origin) after 2 hrs by gamma counting analysis
# In short: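 Incubation was 2 h at 37 °C. Bound and free fractions were separated by filtration through GF/B filters, followed by ice-cold PBS washes and counting. IC50 came from displacement curves of three independent experiments, done in duplicate. Ki was obtained by Cheng-Prusoff.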
# [3] = target: Microtubule-associated protein tau (Homo sapiens) (UniProt P10636); assay: Binding affinity to hyperphosphorylated tau protein-containing neurofibrillary tangles of Alzheimer's disease patient at 50 uM after 20 mins by thioflavin-S staining-based fluorescence microscopic analysis; in short: as §1
# Sequence of Microtubule-associated protein tau (Homo sapiens) (P10636 whole entry): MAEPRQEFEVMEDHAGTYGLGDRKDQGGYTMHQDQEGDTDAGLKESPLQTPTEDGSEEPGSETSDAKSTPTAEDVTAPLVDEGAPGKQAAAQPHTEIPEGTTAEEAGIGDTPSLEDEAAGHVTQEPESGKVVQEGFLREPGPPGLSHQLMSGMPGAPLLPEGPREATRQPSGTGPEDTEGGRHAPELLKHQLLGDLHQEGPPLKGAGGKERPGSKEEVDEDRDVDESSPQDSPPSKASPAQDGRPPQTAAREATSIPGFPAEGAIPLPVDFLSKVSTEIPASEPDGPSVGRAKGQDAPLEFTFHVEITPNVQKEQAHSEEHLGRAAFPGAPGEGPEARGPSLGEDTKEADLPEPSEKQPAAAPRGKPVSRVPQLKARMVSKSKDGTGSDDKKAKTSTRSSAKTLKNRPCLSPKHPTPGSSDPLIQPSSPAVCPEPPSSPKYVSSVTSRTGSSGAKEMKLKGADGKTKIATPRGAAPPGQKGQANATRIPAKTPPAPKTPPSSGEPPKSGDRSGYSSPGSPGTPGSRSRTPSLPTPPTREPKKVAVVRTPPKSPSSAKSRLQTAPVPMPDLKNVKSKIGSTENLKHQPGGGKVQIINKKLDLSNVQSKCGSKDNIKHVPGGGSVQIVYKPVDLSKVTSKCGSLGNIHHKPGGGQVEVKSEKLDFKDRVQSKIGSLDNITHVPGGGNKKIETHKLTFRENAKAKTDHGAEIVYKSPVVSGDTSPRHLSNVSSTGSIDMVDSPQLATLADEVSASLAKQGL
# Kidney [4] = assay: Biodistribution in ICR mouse kidney at 2 uCi, iv measured at 30 mins by gamma counting analysis; assay type: ADME, organism-based; settings: in vivo, 0.5 h
# In short: (§2)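 The radioiodinated ligand was given intravenously to normal ICR mice, n=5 per time point. Mice were euthanized at 2, 10, 30, 60 and 120 min, and organs were removed and weighed. Radioactivity was gamma counted. %ID/g was calculated as counts per gram of tissue divided by counts of 1% of the injected dose, taken from a 100-fold diluted aliquot.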
# Spleen [5] = assay: Biodistribution in ICR mouse spleen at 2 uCi, iv measured at 2 hrs by gamma counting analysis; assay type: ADME, organism-based; settings: in vivo; in short: as §2
# Spleen [6] = assay: Biodistribution in ICR mouse spleen at 2 uCi, iv measured at 1 hr by gamma counting analysis; assay type: ADME, organism-based; settings: in vivo; in short: as §2
# Blood [7] = assay: Biodistribution in ICR mouse blood at 2 uCi, iv measured at 30 mins by gamma counting analysis; assay type: ADME, organism-based; settings: in vivo, 0.5 h; in short: as §2
# Heart [8] = assay: Biodistribution in ICR mouse heart at 2 uCi, iv measured at 10 mins by gamma counting analysis; assay type: ADME, organism-based; settings: in vivo; in short: as §2
# Spleen [9] = assay: Biodistribution in ICR mouse spleen at 2 uCi, iv measured at 2 mins by gamma counting analysis; assay type: ADME, organism-based; settings: in vivo; in short: as §2
# Spleen [10] = assay: Biodistribution in ICR mouse spleen at 2 uCi, iv measured at 30 mins by gamma counting analysis; assay type: ADME, organism-based; settings: in vivo, 0.5 h; in short: as §2
# Brain [11] = assay: Biodistribution in ICR mouse brain at 2 uCi, iv measured at 30 mins by gamma counting analysis; assay type: ADME, organism-based; settings: in vivo, 0.5 h; in short: as §2
# Lung [12] = assay: Biodistribution in ICR mouse lung at 2 uCi, iv measured at 1 hr by gamma counting analysis; assay type: ADME, organism-based; settings: in vivo; in short: as §2
# Brain [13] = assay: Biodistribution in ICR mouse brain at 2 uCi, iv measured at 2 mins by gamma counting analysis; assay type: ADME, organism-based; settings: in vivo; in short: as §2
# Kidney [14] = assay: Biodistribution in ICR mouse kidney at 2 uCi, iv measured at 10 mins by gamma counting analysis; assay type: ADME, organism-based; settings: in vivo; in short: as §2
# Spleen [15] = assay: Biodistribution in ICR mouse spleen at 2 uCi, iv measured at 10 mins by gamma counting analysis; assay type: ADME, organism-based; settings: in vivo; in short: as §2
# Blood [16] = assay: Biodistribution in ICR mouse blood at 2 uCi, iv measured at 2 mins by gamma counting analysis; assay type: ADME, organism-based; settings: in vivo; in short: as §2
# Blood [17] = assay: Biodistribution in ICR mouse blood at 2 uCi, iv measured at 1 hr by gamma counting analysis; assay type: ADME, organism-based; settings: in vivo; in short: as §2
# Liver [18] = assay: Biodistribution in ICR mouse liver at 2 uCi, iv measured at 2 mins by gamma counting analysis; assay type: ADME, organism-based; settings: in vivo; in short: as §2
# Kidney [19] = assay: Biodistribution in ICR mouse kidney at 2 uCi, iv measured at 2 hrs by gamma counting analysis; assay type: ADME, organism-based; settings: in vivo; in short: as §2
# Heart [20] = assay: Biodistribution in ICR mouse heart at 2 uCi, iv measured at 1 hr by gamma counting analysis; assay type: ADME, organism-based; settings: in vivo; in short: as §2
# Brain [21] = assay: Biodistribution in ICR mouse brain at 2 uCi, iv measured at 2 hrs by gamma counting analysis; assay type: ADME, organism-based; settings: in vivo; in short: as §2
# Liver [22] = assay: Biodistribution in ICR mouse liver at 2 uCi, iv measured at 2 hrs by gamma counting analysis; assay type: ADME, organism-based; settings: in vivo; in short: as §2
# Blood [23] = assay: Biodistribution in ICR mouse blood at 2 uCi, iv measured at 10 mins by gamma counting analysis; assay type: ADME, organism-based; settings: in vivo; in short: as §2
# Liver [24] = assay: Biodistribution in ICR mouse liver at 2 uCi, iv measured at 1 hr by gamma counting analysis; assay type: ADME, organism-based; settings: in vivo; in short: as §2
# Lung [25] = assay: Biodistribution in ICR mouse lung at 2 uCi, iv measured at 2 mins by gamma counting analysis; assay type: ADME, organism-based; settings: in vivo; in short: as §2
# Brain [26] = assay: Biodistribution in ICR mouse brain at 2 uCi, iv measured at 10 mins by gamma counting analysis; assay type: ADME, organism-based; settings: in vivo; in short: as §2
# Blood [27] = assay: Biodistribution in ICR mouse blood at 2 uCi, iv measured at 2 hrs by gamma counting analysis; assay type: ADME, organism-based; settings: in vivo; in short: as §2
# Kidney [28] = assay: Biodistribution in ICR mouse kidney at 2 uCi, iv measured at 1 hr by gamma counting analysis; assay type: ADME, organism-based; settings: in vivo; in short: as §2
# Liver [29] = assay: Biodistribution in ICR mouse liver at 2 uCi, iv measured at 10 mins by gamma counting analysis; assay type: ADME, organism-based; settings: in vivo; in short: as §2
# Heart [30] = assay: Biodistribution in ICR mouse heart at 2 uCi, iv measured at 2 mins by gamma counting analysis; assay type: ADME, organism-based; settings: in vivo; in short: as §2
# Lung [31] = assay: Biodistribution in ICR mouse lung at 2 uCi, iv measured at 30 mins by gamma counting analysis; assay type: ADME, organism-based; settings: in vivo, 0.5 h; in short: as §2
# Kidney [32] = assay: Biodistribution in ICR mouse kidney at 2 uCi, iv measured at 2 mins by gamma counting analysis; assay type: ADME, organism-based; settings: in vivo; in short: as §2
# Heart [33] = assay: Biodistribution in ICR mouse heart at 2 uCi, iv measured at 30 mins by gamma counting analysis; assay type: ADME, organism-based; settings: in vivo, 0.5 h; in short: as §2
# Lung [34] = assay: Biodistribution in ICR mouse lung at 2 uCi, iv measured at 2 hrs by gamma counting analysis; assay type: ADME, organism-based; settings: in vivo; in short: as §2
# Brain [35] = assay: Ratio of drug level in ICR mouse brain measured at 60 mins to drug level in ICR mouse brain measured at 2 mins; assay type: ADME; settings: in vivo
# In short: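 Brain uptake (%ID/g) at 60 min was divided by uptake at 2 min after intravenous injection into normal ICR mice, n=5 per time point. Brain radioactivity was gamma counted and normalised to a 1% injected-dose standard.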
# Heart [36] = assay: Biodistribution in ICR mouse heart at 2 uCi, iv measured at 2 hrs by gamma counting analysis; assay type: ADME, organism-based; settings: in vivo; in short: as §2
# Lung [37] = assay: Biodistribution in ICR mouse lung at 2 uCi, iv measured at 10 mins by gamma counting analysis; assay type: ADME, organism-based; settings: in vivo; in short: as §2
# Liver [38] = assay: Biodistribution in ICR mouse liver at 2 uCi, iv measured at 30 mins by gamma counting analysis; assay type: ADME, organism-based; settings: in vivo, 0.5 h; in short: as §2
# Brain [39] = assay: Biodistribution in ICR mouse brain at 2 uCi, iv measured at 1 hr by gamma counting analysis; assay type: ADME, organism-based; settings: in vivo; in short: as §2
compound,measurement,setting,value
CN(C)c1ccc(/C=C2\COc3ccc(Br)cc3C2=O)cc1,Activity,[1],Active
same,Ki,[2],9.1 nM
same,Activity,[3],inactive
O=C1/C(=C/c2ccccc2)COc2ccc(Br)cc21,Ki,[2],104 nM
Nc1ccc(/C=C2\COc3ccc(Br)cc3C2=O)cc1,Ki,[2],63.6 nM
COc1ccc(/C=C2\COc3ccc(Br)cc3C2=O)cc1OC,Ki,[2],54.2 nM
COc1cc(/C=C2\COc3ccc(Br)cc3C2=O)cc(OC)c1,Ki,[2],39.2 nM
O=C1/C(=C/c2ccc(Br)cc2)COc2ccc(Br)cc21,Ki,[2],144 nM
O=C1/C(=C/c2ccc(O)cc2)COc2ccc(Br)cc21,Ki,[2],103 nM
CN(C)c1ccc(/C=C2\COc3ccc([125I])cc3C2=O)cc1,Drug uptake,Kidney [4],3.36 % ID/g
same,Drug uptake,Spleen [5],0.35 % ID/g
same,Drug uptake,Spleen [6],0.4 % ID/g
same,Drug uptake,Blood [7],2.38 % ID/g
same,Drug uptake,Heart [8],1.87 % ID/g
same,Drug uptake,Spleen [9],2.54 % ID/g
same,Drug uptake,Spleen [10],0.7 % ID/g
same,Drug uptake,Brain [11],0.32 % ID/g
same,Drug uptake,Lung [12],0.99 % ID/g
same,Drug uptake,Brain [13],2.61 % ID/g
same,Drug uptake,Kidney [14],10.88 % ID/g
same,Drug uptake,Spleen [15],1.27 % ID/g
same,Drug uptake,Blood [16],8.35 % ID/g
same,Drug uptake,Blood [17],1.22 % ID/g
same,Drug uptake,Liver [18],13.57 % ID/g
same,Drug uptake,Kidney [19],1 % ID/g
same,Drug uptake,Heart [20],0.49 % ID/g
same,Drug uptake,Brain [21],0.1 % ID/g
same,Drug uptake,Liver [22],1.05 % ID/g
same,Drug uptake,Blood [23],3.87 % ID/g
same,Drug uptake,Liver [24],1.23 % ID/g
same,Drug uptake,Lung [25],9.33 % ID/g
same,Drug uptake,Brain [26],0.83 % ID/g
same,Drug uptake,Blood [27],1.05 % ID/g
same,Drug uptake,Kidney [28],1.42 % ID/g
same,Drug uptake,Liver [29],4.71 % ID/g
same,Drug uptake,Heart [30],4.46 % ID/g
same,Drug uptake,Lung [31],2.29 % ID/g
same,Drug uptake,Kidney [32],17.89 % ID/g
same,Drug uptake,Heart [33],0.87 % ID/g
same,Drug uptake,Lung [34],0.73 % ID/g
same,Ratio,Brain [35],6.9%
same,Drug uptake,Heart [36],0.36 % ID/g
same,Drug uptake,Lung [37],4.87 % ID/g
same,Drug uptake,Liver [38],2.07 % ID/g
same,Drug uptake,Brain [39],0.18 % ID/g
O=C1/C(=C/c2ccc([N+](=O)[O-])cc2)COc2ccc(Br)cc21,Ki,[2],108 nM
CN(C)c1ccc(/C=C2\COc3ccc(Br)cc3C2=O)cc1Br,Ki,[2],25.5 nM
COc1cccc(/C=C2\COc3ccc(Br)cc3C2=O)c1,Ki,[2],73.5 nM
COc1ccc(/C=C2\COc3ccc(Br)cc3C2=O)cc1,Ki,[2],9.98 nM
COc1cc(/C=C2\COc3ccc(Br)cc3C2=O)ccc1O,Ki,[2],432 nM
